Assay results reported in ChEMBL document CHEMBL4316610, “Synthesis and Biological Studies of (+)-Liquiditerpenoic Acid A (Abietopinoic Acid) and Representative Analogues: SAR Studies” (J Nat Prod, 2019).
Activity calls are given as the source filed them. The calls are words filed in the database; no cut-off is given here.

How the values were obtained:
[1] = target: T1, GABA-A receptor; alpha-1/beta-2/gamma-2 (Homo sapiens) (UniProt P14867+P47870+P18507); assay: Modulation of recombinant wild type GABAA receptor alpha1beta2gamma2S (unknown origin) expressed in Xenopus laevis oocytes assessed as increase in GABA-evoked chloride current at 10 uM at -70 mV holding potential by two-microelectrode voltage clamp assay relative to control; assay type: cell-based
Outline: (§1)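 Two-microelectrode voltage clamp at -70 mV on Xenopus laevis oocytes expressing α1β2γ2S GABA-A receptors. GABA EC5 (4-5 μM), set individually for each oocyte, applied for 20 s alone, then co-applied with compound at 10 or 100 μM. Potentiation of GABA-evoked current is reported. Dehydroabietic acid served as positive control. Mean ± SEM from at least three oocytes and two oocyte batches.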

[2] = target: T1, GABA-A receptor; alpha-1/beta-2/gamma-2 (Homo sapiens); assay: Modulation of recombinant wild type GABAA receptor alpha1beta2gamma2S (unknown origin) expressed in Xenopus laevis oocytes assessed as increase in GABA-evoked chloride current at 100 uM at -70 mV holding potential by two-microelectrode voltage clamp assay relative to control; assay type: cell-based; outline: as §1
[3] = Cytotoxicity against mouse J774 cells assessed as reduction in cell viability after 48 hrs by resazurin dye-based fluorometric analysis
Outline: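 The CC50 is taken as the concentration giving a 50% reduction in cell viability of treated cultures compared with untreated cells.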

Leishmania donovani = assay: Antileishmanial activity against Leishmania donovani MHOM/IN/80/DD8 promastigotes after 48 hrs by resazurin dye-based fluorometric analysis; assay type: functional, organism-based
Outline: (§2)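 The IC50 is taken as the compound concentration giving a 50% reduction in parasites, reported with SD.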

Leishmania amazonensis = assay: Antileishmanial activity against Leishmania amazonensis MHOM/Br/79/Mari promastigotes after 48 hrs by resazurin dye-based fluorometric analysis; assay type: functional, organism-based; outline: as §2
Leishmania guyanensis = assay: Antileishmanial activity against Leishmania guyanensis 141/93 promastigotes after 48 hrs by resazurin dye-based fluorometric analysis; assay type: functional, organism-based; outline: as §2
Leishmania infantum = assay: Antileishmanial activity against Leishmania infantum MCAN/ES/96/BCN150 promastigotes after 48 hrs by resazurin dye-based fluorometric analysis; assay type: functional, organism-based; outline: as §2
NALM-6 [4] = assay: Induction of apoptosis in human NALM6 cells at 10 uM after 24 hrs by Annexin V-FITC/propidium iodide staining-based flow cytometric analysis; assay type: functional, cell-based
Outline: (§3)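 Phosphatidylserine exposure read by Annexin V-FITC/propidium iodide flow cytometry; DNA content by PI staining for cell-cycle distribution.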

SW1573 [5] = assay: Antiproliferative activity against human SW1573 cells after 48 hrs by SRB assay; assay type: functional; conditions: SW1573, 48 h
HBL-100 [6] = assay: Antiproliferative activity against human HBL100 cells after 48 hrs by SRB assay; assay type: functional; conditions: HBL-100, 48 h
NALM-6 [7] = assay: Cell cycle arrest in human NALM6 cells assessed as accumulation at G0/G1 phase at 10 uM after 24 hrs by propidium iodide staining-based flow cytometric analysis; assay type: functional; outline: as §3
[8] = Selectivity index, ratio of CC50 for mouse J774 cells to IC50 for Leishmania amazonensis MHOM/Br/79/Mari promastigotes; assay type: toxicity; conditions: read-out: Ratio CC50/IC50
SUP-B15 = assay: Antiproliferative activity against human SUP-B15 cells after 72 hrs by CellTiter-Glo luminescent cell viability assay; assay type: functional, cell-based; conditions: SUP-B15, 72 h
HeLa [9] = assay: Antiproliferative activity against human HeLa cells after 48 hrs by SRB assay; assay type: functional
WiDr [10] = assay: Antiproliferative activity against human WiDr cells after 48 hrs by SRB assay; assay type: functional
[11] = Selectivity index, ratio of CC50 for mouse J774 cells to IC50 for Leishmania guyanensis 141/93 promastigotes; assay type: toxicity; conditions: read-out: Ratio CC50/IC50
BJ = assay: Antiproliferative activity against human BJ cells after 72 hrs by CellTiter-Glo luminescent cell viability assay; assay type: ADME, cell-based
NALM-6 [12] = assay: Cell cycle arrest in human NALM6 cells assessed as accumulation at G2/M phase at 10 uM after 24 hrs by propidium iodide staining-based flow cytometric analysis; assay type: functional; outline: as §3
T47D [13] = assay: Antiproliferative activity against human T47D cells after 48 hrs by SRB assay; assay type: functional
[14] = Antiproliferative activity against mouse leukemia cells overexpressing BCR/ABL after 72 hrs by CellTiter-Glo luminescent cell viability assay; assay type: functional, cell-based
KOPN-8 [15] = assay: Induction of apoptosis in human KOPN8 cells assessed as late apoptotic cells at 20 uM after 32 hrs by Annexin V-FITC/propidium iodide staining-based flow cytometric analysis relative to control; assay type: functional
[16] = Selectivity index, ratio of CC50 for mouse J774 cells to IC50 for Leishmania donovani MHOM/IN/80/DD8 promastigotes; assay type: toxicity; conditions: read-out: Ratio CC50/IC50
A549 [17] = assay: Antiproliferative activity against human A549 cells after 48 hrs by SRB assay; assay type: functional; conditions: A549, 48 h
KOPN-8 [18] = assay: Antiproliferative activity against human KOPN8 cells after 72 hrs by CellTiter-Glo luminescent cell viability assay; assay type: functional, cell-based; conditions: KOPN-8, 72 h
[19] = Selectivity index, ratio of CC50 for mouse J774 cells to IC50 for Leishmania infantum MCAN/ES/96/BCN150 promastigotes; assay type: toxicity; conditions: read-out: Ratio CC50/IC50
NALM-6 [20] = assay: Antiproliferative activity against human NALM6 cells after 72 hrs by CellTiter-Glo luminescent cell viability assay; assay type: functional, cell-based; conditions: NALM-6, 72 h
UoC-B1 = assay: Antiproliferative activity against human UOCB1 cells after 72 hrs by CellTiter-Glo luminescent cell viability assay; assay type: functional, cell-based; conditions: UoC-B1, 72 h
T47D [21] = assay: Antiproliferative activity against human T47D cells; assay type: functional
A549 [22] = assay: Antiproliferative activity against human A549 cells; assay type: functional
WiDr [23] = assay: Antiproliferative activity against human WiDr cells; assay type: functional
SW1573 [24] = assay: Antiproliferative activity against human SW1573 cells; assay type: functional
HeLa [25] = assay: Antiproliferative activity against human HeLa cells; assay type: functional
HBL-100 [26] = assay: Antiproliferative activity against human HBL100 cells; assay type: functional
[27] = Leishmania donovani, MHOM/IN/80/DD8, 48 h, read-out: IC50
[28] = Leishmania donovani, MHOM/IN/80/DD8, 48 h, read-out: log(1/IC50) (converted)
[29] = Leishmania amazonensis, MHOM/Br/79/Mari, 48 h, read-out: IC50
[30] = Leishmania guyanensis, 141/93, 48 h, read-out: IC50
[31] = Leishmania infantum, MCAN/ES/96/BCN150, 48 h, read-out: IC50

| SMILES | Activity [1] [%] | Activity [2] [%] | CC50 at 48 h [3] [µM] | selectivity ratio [8] | selectivity ratio [11] | IC50 (Leishmania donovani; [27]) [µM] | IC50 (Leishmania donovani; [28]) [µM] | IC50 (Leishmania amazonensis; [29]) [µM] | selectivity ratio [16] | IC50 (Leishmania guyanensis; [30]) [µM] | IC50 (Leishmania infantum; [31]) [µM] | selectivity ratio [19] | further results |
| --- | --- | --- | --- | --- | --- | --- | --- | --- | --- | --- | --- | --- | --- |
| CC(C)c1cc2c(cc1O)[C@@]1(C)CCC[C@@](C)(C(=O)O)[C@@H]1CC2=O | -2 | -21.1 | 219 |  |  |  |  |  |  |  |  |  | IC50 (Leishmania donovani): Not Active; IC50 (Leishmania amazonensis): Not Active; IC50 (Leishmania guyanensis): Not Active; IC50 (Leishmania infantum): Not Active |
| COC(=O)[C@]1(C)CCC[C@]2(C)c3cc(OC(C)=O)c(C(C)C)cc3CC[C@@H]12 | 5.1 | 26.3 | 26.5 | 8.2 | 4.8 | 8.1 | 8.12 | 3.2 | 3.3 | 5.5 | 1.3 | 20.4 | Activity (NALM-6 [4]): inactive; GI50 (SW1573 [5]): 12 µM; GI50 (HBL-100 [6]): 15 µM; Activity (NALM-6 [7]): Active; EC50 (SUP-B15): 20.2 µM; GI50 (HeLa [9]): 4.4 µM; GI50 (WiDr [10]): 16 µM; EC50 (BJ): Non-Toxic; Activity (NALM-6 [12]): Active; GI50 (T47D [13]): 14 µM; EC50 [14]: 14.3 µM; Activity (KOPN-8 [15]): >85%; GI50 (A549 [17]): 11 µM; EC50 (KOPN-8 [18]): 21 µM; EC50 (NALM-6 [20]): 8.8 µM; EC50 (UoC-B1): > 40 µM |
| CCCCCCCCCCCCCCCCOP(=O)([O-])OCC[N+](C)(C)C [MILTEFOSINE] |  |  |  | 2.9 | 7.5 |  |  |  | 909 |  |  | 40.1 |  |
| CC(C)c1cc2c(cc1O)[C@@]1(C)CCC[C@@](C)(CO)[C@@H]1CC2=O | 4.5 | -30.3 | 14.4 | 1.4 | 0.9 | 19.7 | 19.7 | 10.2 | 0.7 | 16.5 | 9.7 | 1.5 |  |
| COC(=O)[C@]1(C)CCC[C@]2(C)c3cc(O)c(C(C)C)cc3CC[C@@H]12 | 23.7 | 378 | 34.2 | 8.7 | 5.8 | 9.21 | 9.21 | 3.9 | 3.7 | 5.9 | 5 | 6.8 | GI50 (SW1573 [5]): 11 µM; GI50 (HBL-100 [6]): 9.7 µM; GI50 (HeLa [9]): 5.8 µM; GI50 (WiDr [10]): 23 µM; GI50 (T47D [13]): 19 µM; GI50 (A549 [17]): 9.4 µM |
| CC(C)c1cc2c(cc1O)[C@@]1(C)CCC[C@@](C)(CO)[C@@H]1CC2 [18-HYDROXYFERRUGINOL] | 29.3 | 154 | 23.4 | 3 | 1.9 | 13.9 | 13.9 | 7.7 | 1.7 | 12.5 | 0.7 | 33.4 |  |
| COc1cc([C@@H]2c3cc4c(cc3[C@@H](O[C@@H]3O[C@@H]5CO[C@@H](C)O[C@H]5[C@H](O)[C@H]3O)[C@H]3COC(=O)[C@H]23)OCO4)cc(OC)c1O [ETOPOSIDE] |  |  |  |  |  |  |  |  |  |  |  |  | GI50 (SW1573 [5]): 15 µM; GI50 (HBL-100 [6]): 1.4 µM; GI50 (HeLa [9]): 3.3 µM; GI50 (WiDr [10]): 23 µM; GI50 (T47D [13]): 22 µM; GI50 (A549 [17]): 1.5 µM |
| COC(=O)[C@]1(C)CCC[C@]2(C)c3ccc(C(C)C)cc3CC[C@@H]12 [METHYL DEHYDROABIETATE] |  |  |  |  |  |  |  |  |  |  |  |  | GI50 (T47D [21]): 16 µM; GI50 (A549 [22]): 15 µM; GI50 (WiDr [23]): 10 µM; GI50 (SW1573 [24]): 22 µM; GI50 (HeLa [25]): 15 µM; GI50 (HBL-100 [26]): 19 µM |
| CC(C)c1cc2c(cc1O)[C@@]1(C)CCC[C@@](C)(C(=O)O)[C@@H]1CC2 | 8.9 | 12.1 | 85.8 | 1.6 | 1.2 | 58.1 | 58.1 | 54.1 | 1.5 | 71.4 | 43.6 | 2 |  |
| CN[C@@H]1C[C@H]2O[C@@](C)([C@@H]1OC)n1c3ccccc3c3c4c(c5c6ccccc6n2c5c31)C(=O)NC4 [STAUROSPORINE] |  |  |  |  |  |  |  |  |  |  |  |  | EC50 [14]: 0.35 µM; EC50 (NALM-6 [20]): 1.4 µM |
| COC(=O)[C@]1(C)CCC[C@]2(C)c3cc(O)c(C(C)C)cc3C(=O)C[C@@H]12 | 37.4 | 242 | 154 |  |  |  |  |  |  |  |  |  |  |
